Results published in ChEMBL document CHEMBL4616614, “Discovery of thieno[2,3-d]pyrimidin-4(3H)-one derivatives as a new class of ROCK inhibitors” (Bioorg Med Chem Lett, 2020).

Experiments:
[1] = target: Rho-associated protein kinase 2 (Homo sapiens, UniProt O75116); assay: Inhibition of recombinant human ROCK2 (11 to 552 residues) using KEAKEKRQEQIAKRRRLSSLRASTSKSGGSQK as substrate incubated for 40 mins in presence of [gamma-33P]ATP by radiometric scintillation assay
[2] = target: Rho-associated protein kinase 1 (Homo sapiens, UniProt Q13464); assay: Inhibition of recombinant human ROCK1 (17 to 535 residues) using KEAKEKRQEQIAKRRRLSSLRASTSKSGGSQK as substrate incubated for 40 mins in presence of [gamma-33P]ATP by radiometric scintillation assay
Sequence of Rho-associated protein kinase 1 (Q13464 whole entry, the tested form may be a part): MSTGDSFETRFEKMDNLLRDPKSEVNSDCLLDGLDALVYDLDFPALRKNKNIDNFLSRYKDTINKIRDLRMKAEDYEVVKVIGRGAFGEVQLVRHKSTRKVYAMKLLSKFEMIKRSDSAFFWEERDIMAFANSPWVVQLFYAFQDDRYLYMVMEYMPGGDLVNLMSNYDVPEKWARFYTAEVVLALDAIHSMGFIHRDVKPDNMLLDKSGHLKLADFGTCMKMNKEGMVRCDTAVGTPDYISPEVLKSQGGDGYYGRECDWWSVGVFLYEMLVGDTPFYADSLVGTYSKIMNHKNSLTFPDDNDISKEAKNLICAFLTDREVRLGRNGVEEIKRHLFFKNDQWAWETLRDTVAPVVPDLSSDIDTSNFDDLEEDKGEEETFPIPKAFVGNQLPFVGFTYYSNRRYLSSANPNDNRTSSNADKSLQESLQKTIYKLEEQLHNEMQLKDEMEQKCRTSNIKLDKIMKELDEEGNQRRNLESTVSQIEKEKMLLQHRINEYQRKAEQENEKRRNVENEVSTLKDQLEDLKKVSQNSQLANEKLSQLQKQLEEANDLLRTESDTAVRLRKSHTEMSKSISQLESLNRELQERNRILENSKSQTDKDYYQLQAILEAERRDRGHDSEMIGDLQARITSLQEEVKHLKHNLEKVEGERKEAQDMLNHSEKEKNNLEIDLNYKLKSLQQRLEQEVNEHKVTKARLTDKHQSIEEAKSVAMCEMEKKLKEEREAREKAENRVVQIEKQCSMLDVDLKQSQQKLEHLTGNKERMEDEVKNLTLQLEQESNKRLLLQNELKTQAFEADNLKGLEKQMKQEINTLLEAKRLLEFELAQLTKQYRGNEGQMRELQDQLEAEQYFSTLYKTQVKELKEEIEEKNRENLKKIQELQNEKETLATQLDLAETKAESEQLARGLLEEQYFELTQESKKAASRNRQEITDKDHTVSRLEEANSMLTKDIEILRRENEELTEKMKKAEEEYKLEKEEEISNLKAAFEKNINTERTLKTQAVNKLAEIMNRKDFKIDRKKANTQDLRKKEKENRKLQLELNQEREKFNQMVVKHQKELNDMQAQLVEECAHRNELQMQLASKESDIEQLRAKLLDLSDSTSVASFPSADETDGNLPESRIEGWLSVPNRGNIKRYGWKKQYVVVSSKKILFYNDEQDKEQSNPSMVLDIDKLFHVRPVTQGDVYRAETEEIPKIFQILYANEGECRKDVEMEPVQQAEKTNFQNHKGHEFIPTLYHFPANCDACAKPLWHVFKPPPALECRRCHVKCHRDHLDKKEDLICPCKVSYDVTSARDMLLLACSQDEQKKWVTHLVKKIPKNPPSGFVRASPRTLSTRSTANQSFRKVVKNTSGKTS
Summary of the method: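 IC50 values determined through a commercial kinase profiling service, with ATP at 10 µM.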

Sequence of Rho-associated protein kinase 2 (O75116 whole entry, the tested form may be a part): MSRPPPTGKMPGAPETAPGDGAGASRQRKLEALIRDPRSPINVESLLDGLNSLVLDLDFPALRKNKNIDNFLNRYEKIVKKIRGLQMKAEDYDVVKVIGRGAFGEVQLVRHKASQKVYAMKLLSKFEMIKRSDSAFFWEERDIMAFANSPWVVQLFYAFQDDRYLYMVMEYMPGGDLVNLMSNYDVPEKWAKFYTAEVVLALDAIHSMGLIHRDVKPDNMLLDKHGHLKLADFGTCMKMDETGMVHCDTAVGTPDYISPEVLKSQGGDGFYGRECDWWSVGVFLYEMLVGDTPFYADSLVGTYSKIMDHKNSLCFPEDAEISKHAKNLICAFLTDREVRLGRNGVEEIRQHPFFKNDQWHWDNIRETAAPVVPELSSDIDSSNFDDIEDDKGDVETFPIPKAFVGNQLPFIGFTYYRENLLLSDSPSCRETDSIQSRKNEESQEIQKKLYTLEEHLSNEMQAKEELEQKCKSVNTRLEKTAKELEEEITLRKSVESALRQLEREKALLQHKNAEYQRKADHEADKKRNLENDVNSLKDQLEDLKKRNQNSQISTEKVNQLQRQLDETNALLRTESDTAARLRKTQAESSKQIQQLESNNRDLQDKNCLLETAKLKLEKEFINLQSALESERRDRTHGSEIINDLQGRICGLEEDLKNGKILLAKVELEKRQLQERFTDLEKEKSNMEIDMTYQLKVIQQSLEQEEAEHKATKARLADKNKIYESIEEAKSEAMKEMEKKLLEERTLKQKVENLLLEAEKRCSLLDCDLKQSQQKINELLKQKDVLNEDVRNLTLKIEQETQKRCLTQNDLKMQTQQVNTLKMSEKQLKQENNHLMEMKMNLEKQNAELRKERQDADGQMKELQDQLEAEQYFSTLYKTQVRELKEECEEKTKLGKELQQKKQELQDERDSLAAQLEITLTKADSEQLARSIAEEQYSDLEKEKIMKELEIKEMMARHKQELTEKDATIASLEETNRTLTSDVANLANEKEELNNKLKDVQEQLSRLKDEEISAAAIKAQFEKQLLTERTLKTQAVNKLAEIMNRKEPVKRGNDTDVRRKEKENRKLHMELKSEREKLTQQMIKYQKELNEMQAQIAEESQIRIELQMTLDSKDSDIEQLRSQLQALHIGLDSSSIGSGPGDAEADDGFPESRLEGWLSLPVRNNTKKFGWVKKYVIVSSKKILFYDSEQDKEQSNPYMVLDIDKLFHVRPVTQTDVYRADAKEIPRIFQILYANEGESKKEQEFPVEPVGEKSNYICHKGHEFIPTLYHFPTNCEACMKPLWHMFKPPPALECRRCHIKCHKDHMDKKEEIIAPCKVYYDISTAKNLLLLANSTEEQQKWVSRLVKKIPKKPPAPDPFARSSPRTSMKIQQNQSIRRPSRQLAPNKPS

Row | SMILES | IC50 [1] [nM] | IC50 [2] [nM]
1 | COc1cccc(Cn2cnc3sc(-c4cccnc4)cc3c2=O)c1 | 3480 | > 10000
2 | COc1cccc(Cn2cnc3sc(-c4ccc(N)nc4)cc3c2=O)c1 | > 10000 | > 10000
3 | COc1cc(Cn2cnc3sc(-c4ccnc5[nH]ccc45)cc3c2=O)cc(OC)c1 | 4 | 74
4 | COc1cccc(Cn2cnc3sc(-c4ccc(-c5ccncc5)cc4)cc3c2=O)c1 | > 10000 | > 10000
5 | COc1cccc(Cn2cnc3sc(-c4ccc5[nH]ncc5c4)cc3c2=O)c1 | 2 | 20
6 | COc1ccc(Cn2cnc3sc(-c4ccnc(N)c4)cc3c2=O)cc1OC | 219 | > 10000
7 | COc1ccc(Cn2cnc3sc(-c4ccnc5[nH]ccc45)cc3c2=O)cc1 | 2 | 13
8 | COc1cccc(Cn2cnc3sc(-c4ccnc5[nH]ccc45)cc3c2=O)c1 | 1 | 4
9 | COc1cccc(Cn2cnc3sc(-c4cccc5[nH]ccc45)cc3c2=O)c1 | 583 | > 10000
10 | Nc1cc(-c2cc3c(=O)n(Cc4cccc(C(F)(F)F)c4)cnc3s2)ccn1 | 25 | 490
11 | COc1cccc(Cn2ccc3cc(-c4ccc5[nH]ncc5c4)ccc3c2=O)c1 | 107 | 1880
12 | COc1cccc(Cn2cnc3cc(-c4ccc5[nH]ncc5c4)ccc3c2=O)c1 | 88 | 3110
13 | COc1cccc(Cn2cnc3sc(-c4ccncc4)cc3c2=O)c1 | 6 | 45
14 | COc1cccc(Cn2cnc3sc(-c4ccnc(OC)c4)cc3c2=O)c1 | 6910 | > 10000
15 | COc1cccc(CN2CCc3cc(-c4ccc5[nH]ncc5c4)ccc3C2=O)c1 | 632 | 2060
16 | COc1cccc(Cn2cnc3sc(-c4ccnc(C)c4)cc3c2=O)c1 | 42 | 2510
17 | COc1ccc(Cn2cnc3sc(-c4ccnc(N)c4)cc3c2=O)cc1 | 46 | 1440
18 | O=c1c2cc(-c3ccnc4[nH]ccc34)sc2ncn1Cc1cccc(F)c1 | 1 | 13
19 | COc1cccc(Cn2ncc3cc(-c4ccc5[nH]ncc5c4)ccc3c2=O)c1 | 398 | > 10000
20 | COc1cccc(Cn2cnc3sc(-c4ccnc(Cl)c4)cc3c2=O)c1 | 501 | > 10000
21 | COc1ccc(Cn2cnc3sc(-c4ccnc5[nH]ccc45)cc3c2=O)cc1OC | 4 | 25
22 | O=c1c2cc(-c3ccnc4[nH]ccc34)sc2ncn1Cc1cccc(C(F)(F)F)c1 | 7 | 110
23 | COc1cccc(Cn2cnc3sc(-c4ccnc(N)c4)cc3c2=O)c1 | 1 | 18
24 | Nc1cc(-c2cc3c(=O)n(Cc4cccc(F)c4)cnc3s2)ccn1 | 5 | 34
25 | COc1cccc(Cn2cnc3sc(-c4ccnc(F)c4)cc3c2=O)c1 | 83 | 1050
26 | COc1cc(Cn2cnc3sc(-c4ccnc(N)c4)cc3c2=O)cc(OC)c1 | 58 | > 10000
